# Active and inactive are the calls of the source. No cut-off for these calls is given here.
# Columns and labels:
# [1] = target: T1, Sodium- and chloride-dependent glycine transporter 1 (Rattus norvegicus) (UniProt P28572); test: Binding affinity to GlyT1 in rat brain thalamus at 0.03 to 0.04 nM preincubated for 20 mins in binding buffer before compound addition measured after 30 mins by autoradiography in presence of 1 mM GlyT1 substrate glycine relative to control; type: tissue-based; details: tested as the 125I-labelled form
# T1 sequence (whole entry): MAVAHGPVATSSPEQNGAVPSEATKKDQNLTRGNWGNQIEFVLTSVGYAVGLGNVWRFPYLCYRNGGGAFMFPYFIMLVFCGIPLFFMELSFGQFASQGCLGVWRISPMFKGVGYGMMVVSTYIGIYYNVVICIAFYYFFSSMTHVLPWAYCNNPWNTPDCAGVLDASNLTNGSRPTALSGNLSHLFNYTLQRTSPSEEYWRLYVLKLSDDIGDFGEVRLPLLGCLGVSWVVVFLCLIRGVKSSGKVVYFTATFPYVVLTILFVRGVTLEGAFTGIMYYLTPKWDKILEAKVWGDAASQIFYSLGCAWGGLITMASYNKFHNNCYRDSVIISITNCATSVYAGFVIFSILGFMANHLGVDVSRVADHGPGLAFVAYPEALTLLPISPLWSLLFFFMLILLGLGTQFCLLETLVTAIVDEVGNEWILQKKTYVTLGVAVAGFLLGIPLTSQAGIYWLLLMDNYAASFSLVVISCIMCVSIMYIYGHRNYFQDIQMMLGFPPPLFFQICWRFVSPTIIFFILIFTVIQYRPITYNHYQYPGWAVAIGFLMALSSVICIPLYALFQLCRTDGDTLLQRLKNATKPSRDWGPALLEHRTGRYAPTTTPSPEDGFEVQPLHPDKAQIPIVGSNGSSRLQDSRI
# Mus musculus [2] = test: In vivo binding affinity to GlyT1 in ddY mouse brain midbrain at 33.3 kBq, iv after 30 mins in presence of SSR504734 2 mg/kg, iv administered 15 mins prior to compound administration relative to control; type: functional, organism-based; set-up: dose 2 mg/kg; details: tested as the 125I-labelled form
# Mus musculus [3] = test: In vivo binding affinity to GlyT1 in ddY mouse brain striatum at 200 kBq, iv after 60 mins by autoradiography relative to control; type: functional, organism-based; details: tested as the 125I-labelled form
# [4] = target: T1, Sodium- and chloride-dependent glycine transporter 1 (Rattus norvegicus); test: Binding affinity to GlyT1 in rat brain corpus callosum at 0.03 to 0.04 nM preincubated for 20 mins in binding buffer before compound addition measured after 30 mins by autoradiography in presence of 0.01 mM GlyT1 inhibitor ALX5407 relative to control; type: tissue-based; details: tested as the 125I-labelled form
# In short: (§1)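 Rat brain sagittal sections (20 µm) preincubated 20 min at 25 °C in Tris-HCl buffer pH 7.5 (NaCl, KCl, MgCl2, CaCl2), then 30 min at 25 °C with [125I] tracer (100 kBq, 0.03–0.04 nM) plus competitor (10 µM; glycine 1 or 10 mM). Cold washes, imaging plate 3 days, ROI PSL minus background per mm². % control from ≥triplicate slices, three rats.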
# [5] = target: T1, Sodium- and chloride-dependent glycine transporter 1 (Rattus norvegicus); test: Binding affinity to GlyT1 in rat brain hippocampus at 0.03 to 0.04 nM preincubated for 20 mins in binding buffer before compound addition measured after 30 mins by autoradiography in presence of 0.01 mM GlyT2 inhibitor ORG25543 relative to control; type: tissue-based; details: tested as the 125I-labelled form; in short: as §1
# [6] = target: T1, Sodium- and chloride-dependent glycine transporter 1 (Rattus norvegicus); test: Binding affinity to GlyT1 in rat brain midbrain at 0.03 to 0.04 nM preincubated for 20 mins in binding buffer before compound addition measured after 30 mins by autoradiography in presence of 0.01 mM GlyT1 inhibitor HPCP relative to control; type: tissue-based; details: tested as the 125I-labelled form; in short: as §1
# [7] = target: T2, Sodium- and chloride-dependent glycine transporter 1 (Homo sapiens) (UniProt P48067); test: Ratio of compound IC50 to ALX5407 IC50 for human GlyT1
# T2 sequence (whole entry): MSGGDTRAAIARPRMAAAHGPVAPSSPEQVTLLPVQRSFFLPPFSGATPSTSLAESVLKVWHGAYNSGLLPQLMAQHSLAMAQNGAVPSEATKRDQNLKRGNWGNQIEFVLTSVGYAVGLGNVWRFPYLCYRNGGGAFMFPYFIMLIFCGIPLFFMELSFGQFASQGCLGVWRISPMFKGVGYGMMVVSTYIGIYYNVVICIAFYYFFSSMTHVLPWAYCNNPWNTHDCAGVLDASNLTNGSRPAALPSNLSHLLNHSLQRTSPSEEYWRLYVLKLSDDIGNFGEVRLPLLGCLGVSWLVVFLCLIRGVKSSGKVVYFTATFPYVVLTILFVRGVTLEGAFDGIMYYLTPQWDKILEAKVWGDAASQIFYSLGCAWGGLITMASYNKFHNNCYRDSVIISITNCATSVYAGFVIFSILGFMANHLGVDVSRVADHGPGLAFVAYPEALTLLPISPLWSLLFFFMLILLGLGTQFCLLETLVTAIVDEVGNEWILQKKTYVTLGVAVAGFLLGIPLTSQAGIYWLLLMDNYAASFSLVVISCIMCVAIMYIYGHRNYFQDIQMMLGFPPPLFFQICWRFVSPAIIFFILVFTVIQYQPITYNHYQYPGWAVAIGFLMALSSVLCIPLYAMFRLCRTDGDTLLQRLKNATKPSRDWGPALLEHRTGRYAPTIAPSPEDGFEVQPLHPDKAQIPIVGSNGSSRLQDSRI
# [8] = target: T1, Sodium- and chloride-dependent glycine transporter 1 (Rattus norvegicus); test: Binding affinity to GlyT1 in rat brain cerebral cortex at 0.03 to 0.04 nM preincubated for 20 mins in binding buffer before compound addition measured after 30 mins by autoradiography in presence of 0.01 mM GlyT1 inhibitor ALX5407 relative to control; type: tissue-based; details: tested as the 125I-labelled form; in short: as §1
# [9] = target: T1, Sodium- and chloride-dependent glycine transporter 1 (Rattus norvegicus); test: Binding affinity to GlyT1 in rat brain cerebral cortex at 0.03 to 0.04 nM preincubated for 20 mins in binding buffer before compound addition measured after 30 mins by autoradiography in presence of 0.01 mM GlyT2 inhibitor ORG25543 relative to control; type: tissue-based; details: tested as the 125I-labelled form; in short: as §1
# Kidney = test: Drug uptake in ddY mouse kidney at 11.1 kBq, iv after 30 min by gamma counting; type: ADME, organism-based; details: in vivo, 0.5 h
# In short: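 Male ddY mice (6 weeks, 30–35 g) were given about 11.1 kBq of [125I]tracer in 0.1 mL i.v. via the tail vein. At each time point the animals were killed and organs dissected, weighed and gamma-counted. Uptake is expressed as % injected dose per gram of tissue, mean ± SD, n = 5–6.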
# Intestine [10] = test: Drug uptake in ddY mouse intestine at 11.1 kBq, iv after 5 min by gamma counting; type: ADME, organism-based; details: in vivo
# In short: (§2)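 Male ddY mice (6 weeks, 30–35 g) received about 11.1 kBq [125I]tracer in 0.1 mL i.v. via tail vein. Killed at set times, organs dissected and weighed, radioactivity gamma counted. Reported as % injected dose/g tissue, mean ± SD, n = 5–6.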
# Intestine [11] = test: Drug uptake in ddY mouse intestine at 11.1 kBq, iv after 180 min by gamma counting; type: ADME, organism-based; details: in vivo, 3 h; in short: as §2
# Mus musculus [12] = test: In vivo binding affinity to GlyT1 in ddY mouse brain medullary region at 33.3 kBq, iv after 60 mins in presence of N-Me-SSR504734 2 mg/kg, iv administered 15 mins prior to compound administration relative to control; type: functional, Medulla of organ
# Nucleic Acid = test: Ratio of drug level in brain to blood in ddY mouse at 11.1 kBq, iv after 0.5 min by gamma counting; type: ADME, organism-based
Activity [1] [%],Activity [4] [%],Activity [5] [%],Activity [6] [%],Ratio IC50 [7],Activity [8] [%],Activity [9] [%],Drug uptake (Kidney) [% ID/g],Drug uptake (Intestine [10]) [% ID/g],Drug uptake (Intestine [11]) [% ID/g],Ratio (Nucleic Acid),Compound,Activity (Mus musculus [2]),Activity (Mus musculus [3]),Activity (Mus musculus [12]) [%]
108,27.8,105,19.7,6,57.6,95.1,,,,,CN1CCCC[C@H]1[C@@H](NC(=O)c1cccc(C(F)(F)F)c1I)c1ccccc1,inactive,inactive,
,,,,,,,10.22,2.47,17.13,0.38,CN1CCCC[C@H]1[C@@H](NC(=O)c1cccc(C(F)(F)F)c1[125I])c1ccccc1,,,47

# Source: ChEMBL document CHEMBL1938298, “Synthesis and characterization of [¹²⁵I]2-iodo N-[(S)-{(S)-1-methylpiperidin-2-yl}(phenyl)methyl]3-trifluoromethyl-benzamide as novel imaging probe for glycine transporter 1” (Bioorg Med Chem, 2011)
